Source: PubChem BioAssay (several laboratories)
Yeast superoxide = caloric restriction mimetics inhibiting age-related superoxide in yeast | S. cerevisiae aged cells, superoxide DHE fluorescence; stronger effect = lower value | superoxide response (% of plate mean), % at 10 µM | 330,000 tested, 0.18% active | AID 2690;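 active = superoxide response under a set limit, about three screen SD below normal, cut at about 65% in these data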;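 also: yeast aged for seven days with compound at 30 °C before DHE staining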
SMARCA2 act = SMARCA2 function activation, primary screen | MG213 cells, MMTV-luciferase reporter, dexamethasone, overnight | activation, % at 9.1 µM | 370,000 tested, 1% active | AID 652017; in the data active = activation above about 7.8%
Hep lipid drop = modulators of hepatic lipid droplet formation; AML12 mouse hepatocytes, oleate lipid droplets, BODIPY imaging; inhibition, % at 6.5 µM; 240,000 tested, 0.4% active;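 active = lipid droplet intensity inhibited by at least 50%, with more than 500 cells counted; inconclusive = wells with under 300 cells, treated as cytotoxic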
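Material – mouse AML12 hepatocyte cell line, fixed after treatment · Compound dosing – one dose, 6.5 µM compound · Times – compound with oleate, overnight · Measured by – Image-based BODIPY and DAPI two-channel analysis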
SR-BI uptake up = activators of SR-BI mediated HDL lipid uptake; CHO ldlA[mSR-BI] cells, DiI-HDL uptake fluorescence, 3 h; 100 = double the neutral-control signal; activation, % at 12.5 µM; 320,000 tested, 0.096% active; AID 504775;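 active = mean replicate activation of at least 60% and every replicate at or above 60%; inconclusive = mean or all-replicate condition met, but not both; inactive = mean below 60% and not all replicates reaching 60%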
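Material: SR-BI-overexpressing, LDLR-lacking CHO cells | Dosing: Single compound concentration, delivered by pin transfer | Probe or stimulus: Labelled HDL, 10 µg/mL | Signal: Bottom-read cell fluorescence after medium removal, ex 550/em 595 nm | Schedule: 3 h, 37 °C | Evaluation: HDL uptake via cellular fluorescence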
SR-BI HDL uptake = blocks mouse SR-BI lipid uptake from DiI-HDL; Q61009; ldlA[mSR-BI] CHO cells, DiI-HDL uptake fluorescence, 3 h; inhibition, % at 12.5 µM; 320,000 tested, 0.96% active;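 active = mean replicate inhibition of at least 70% and a set share of replicates each scoring 70 or more; inconclusive = meets just one of the two criteria; inactive = fails both criteria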
Target sequence (Q61009 whole entry, looked up): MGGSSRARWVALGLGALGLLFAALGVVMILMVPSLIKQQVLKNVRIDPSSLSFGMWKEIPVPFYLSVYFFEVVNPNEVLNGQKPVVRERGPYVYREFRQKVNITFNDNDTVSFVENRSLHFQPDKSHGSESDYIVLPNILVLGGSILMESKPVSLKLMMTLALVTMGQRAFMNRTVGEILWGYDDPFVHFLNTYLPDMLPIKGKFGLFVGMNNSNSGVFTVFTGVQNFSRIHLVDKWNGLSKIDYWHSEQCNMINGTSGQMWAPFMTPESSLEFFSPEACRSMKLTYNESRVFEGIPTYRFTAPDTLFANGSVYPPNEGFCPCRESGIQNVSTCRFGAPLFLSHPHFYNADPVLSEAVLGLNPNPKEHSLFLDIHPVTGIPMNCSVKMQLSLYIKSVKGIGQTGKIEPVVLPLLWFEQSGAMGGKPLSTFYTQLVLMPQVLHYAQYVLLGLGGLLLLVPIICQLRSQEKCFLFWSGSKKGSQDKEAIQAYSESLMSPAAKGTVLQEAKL
AHR activator = activates the human aryl hydrocarbon receptor; P35869; AHR-responsive luciferase reporter cells, luminescence; activation, % at 5 µM; 320,000 tested, 2.5% active; in the data active = activation above about 47%
Lipid drop inh = confirmation of inhibitors of hepatic lipid droplet formation; shares compounds with Hep lipid drop; AML12 mouse hepatocytes, BODIPY lipid droplet imaging; droplets induced with 100 µM oleic acid; 870 tested, 65% active; inhibition, % at 5.2 µM; AID 463183;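 active = inhibition of lipid droplet metric at least 50%, with more than 300 cells in each of four replicates; inconclusive = wells under 300 cells, flagged as toxic or low count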
AML12 tox img = counter-screen for cytotoxicity in AML12 mouse hepatocytes; shares compounds with Hep lipid drop; DAPI nuclear morphology cytotoxicity imaging; stronger effect = higher value; cells fed 100 µM oleate overnight; z-score at 5 µM; 870 tested, 3% active; AID 463200; in the data active = z-score above about 6.3;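 also: compound exposure lasted overnight at 37 °C before fixation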
AML12 tox conf = AML12 hepatocyte cytotoxicity, confirmed; shares compounds with Hep lipid drop; AML12 mouse hepatocyte viability, ATP luminescence; cells loaded with 100 µM oleic acid; cytotoxicity, % at 50 µM; 530 tested, under 10 active;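 active = cytotoxicity above 50% in each of four replicates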;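 also: compound exposure lasted overnight at 37 °C before the ATP read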
A number is an active result; i = inactive; ? = inconclusive; nt = no result shown; ! = a repeat was not active. Most compounds without a hit are left out; they make up all but 4.3% or so of the library.

SMILES | Yeast superoxide | SMARCA2 act | Hep lipid drop | SR-BI uptake up | SR-BI HDL uptake | AHR activator | Lipid drop inh | AML12 tox img | AML12 tox conf
Cc1nccc2oc(=O)c(NC(=O)c3ccc(Cl)cc3)cc12 | i | i | i | i | i | i | nt | nt | nt
COc1cccc(-c2nc(NCc3ccccc3)c3ccccc3n2)c1O | i | i | 69.3 | i | i | i | 54.7 | i | i
C=CCOc1ccc(/C=N/NC(=O)c2cc3c(OC)cc(OC)cc3[nH]2)cc1 | i | i | 56 | i | i | 68 | i | i | nt
Cc1ccccc1C(=O)N[C@H](C(=O)N1CCC[C@H]1C(=O)NCc1ccccc1)c1ccccc1 | nt | i | nt | nt | nt | nt | nt | nt | nt
CC(NC(=O)c1cc2ccc(C(F)(F)F)cc2nc1N)c1cccc2ccccc12 (configuration not stated) | nt | i | nt | nt | nt | nt | nt | nt | nt
CCc1ccc(CCC(=O)Nc2sc3c(c2C#N)CCCC3)o1 | i | i | i | i | i | i | nt | nt | nt
O=C(c1ccccc1-c1nc(-c2ccccc2)no1)N1CCOCC1 | i | i | nt | i | i | i | nt | nt | nt
CC(=O)Nc1ccc(NS(=O)(=O)c2ccc3c(c2)n(C)c(=O)n3C)cc1 | i | i | i | i | i | i | nt | nt | nt
CCOc1ccc(CCNC(=O)c2cc3sccc3n2CC)cc1OCC | i | i | 91.9 | i | ? | i | 108.5 | i | i
CCOc1ccc(CCNC(=O)COC(=O)c2cc([N+](=O)[O-])ccc2N2CCOCC2)cc1OCC | i | i | 68 | i | i | i | 103 | i | i
COc1ccc(C(=O)N/C(=C\c2cn(S(=O)(=O)N(C)C)c3ccccc23)C(=O)NC(C)C)cc1 | i | i | i | i | i | i | nt | nt | nt
COc1ccc(N/C(C)=C/C(=O)c2ccccc2)cc1 | i | i | i | i | i | i | nt | nt | nt
CN(Cc1ccccc1)C(=O)OCc1cn(Cc2ccccc2Cl)nn1 | nt | i | nt | nt | nt | nt | nt | nt | nt
CCOC(=O)c1cc(CC)sc1NC(=O)C1CC(=O)NN1Cc1ccccc1 (configuration not stated) | i | i | 82.4 | i | i | i | 109.6 | i | i
COc1cc(C(=S)N2CCOCC2)cc(OC)c1OC(=O)c1ccccc1[N+](=O)[O-] | i | i | 56.4 | i | i | i | i | i | nt
COC(=O)c1c(NC(=O)C2CC(=O)NN2Cc2ccccc2)sc(C)c1C (configuration not stated) | i | i | nt | i | i | i | nt | nt | nt
COc1ccc(/C=N/NC(=O)c2ccncc2)cc1OC | i | i | i | i | i | i | nt | nt | nt
CCOc1ccc(CCNC(=O)COC(=O)c2c(C)nn(-c3ccccc3)c2C)cc1OCC | i | i | 86 | i | i | i | 110 | i | i
COC(=O)C1=C(C)N(Cc2ccccc2C(F)(F)F)C(=NCc2ccc(OC)cc2)NC1c1ccc(C(F)(F)F)cc1 (configuration not stated) | nt | i | nt | nt | nt | nt | nt | nt | nt
Cc1ccc(C(=O)N/C(=C/c2ccco2)C(=O)NCc2ccco2)cc1 | i | i | i | i | i | i | nt | nt | nt
COc1cc2c(cc1NC(=S)Nc1ccccc1C)oc1ccccc12 | i | i | i | i | i | i | nt | nt | nt
COC(=O)c1cc(C)sc1NC(=O)C1CC(=O)NN1Cc1ccccc1 (configuration not stated) | i | i | 86.3 | i | i | i | 109.5 | i | i
CC(C)(C)C1CCC(=NNC(=O)C(=O)NCc2cccnc2)CC1 (configuration not stated) | i | i | i | i | i | i | nt | nt | nt
CC1CCCN(C(=O)c2ccc3c(c2NCCO)C(=O)c2ccccc2C3=O)C1 (configuration not stated) | i | i | 53.9 | i | i | i | 104.9 | i | i
COc1ccc(OC)c(/C=C/C(=O)N(C)CC(=O)Nc2ccc(C)cc2)c1 | i | i | 59.0 | i | i | i | 77.3 | i | i
SMILES | Yeast superoxide | SMARCA2 act | Hep lipid drop | SR-BI uptake up | SR-BI HDL uptake | AHR activator | Lipid drop inh | AML12 tox img | AML12 tox conf
Fc1ccc(-c2cnn3c(-c4cccs4)ccnc23)cc1 | nt | i | 63 | i | i | nt | 79 | i | nt
COc1ccc(CCNC(=O)c2ccc(CNc3nc(=S)[nH]c4ccccc34)cc2)cc1OC | i | i | 51.8 | i | i | i | 101.3 | i | i
CN(C)/C=N/c1nc2nccc(-c3ccc(F)cc3)n2n1 | i | i | nt | i | i | i | nt | nt | nt
COc1ccc(CCNC(=O)[C@H](C)N2C(=O)N3CCc4c([nH]c5ccccc45)[C@@]3(C)C2=O)cc1OC | i | i | 86.6 | i | i | i | 102.3 | i | i
COC(=O)c1c(-c2ccc(OC)cc2)c2c(c3c4cc(OC)ccc4n(S(=O)(=O)c4ccc(C)cc4)c13)C(=O)N(C)C2 | nt | i | nt | nt | nt | nt | nt | nt | nt
CC(C)(C)c1cc(NC(=O)Nc2ccc(Cl)cc2Cl)no1 | i | i | 50.5 | i | i | i | i | i | nt
COC(=O)C1CN(C2CC2)CCS(=O)(=O)N1Cc1cn(Cc2ccccc2)nn1 (configuration not stated) | nt | i | nt | nt | nt | nt | nt | nt | nt
CC[C@@H](CCCc1ccc(F)cc1)CN(Cc1ccc(OC)cc1)S(=O)(=O)c1ccc(C)cc1 | nt | i | nt | nt | nt | nt | nt | nt | nt
CCCOc1cccc(C(=O)NCCNC(=O)c2ccc(C)nc2)c1 | i | i | 51.2 | i | i | i | 83.3 | i | i
CC(=O)Nc1ccnc(-c2cccnc2)n1 | i | i | nt | i | i | i | nt | nt | nt
COc1cccc(CNC(=O)C2CCCN(S(=O)(=O)c3c(C)noc3/C=C/N(C)C)C2)c1 (configuration not stated) | i | i | 73.9 | i | i | i | 80.5 | i | i
CN(C)c1c2ccccc2nc2c(F)c(F)c(F)c(F)c12 | i | nt | i | i | i | i | nt | nt | nt
CCOc1ccc(CCNC(=O)Cn2ncn3nc(-c4ccc(OC)cc4)cc3c2=O)cc1OCC | i | i | 85 | i | i | i | 101 | i | i
CCOc1ccccc1NC(=O)CC1Nc2cc(C)c(C)cc2NC1=O (configuration not stated) | i | i | 58.6 | i | i | i | 66.6 | i | nt
CCn1cc([N+](=O)[O-])c(C(=O)N2N=C(c3ccc4ccccc4c3)CC2c2cc(Br)ccc2O)n1 (configuration not stated) | i | nt | 89.4 | i | i | i | 77.2 | i | i
CCOc1ccc(C2=Nc3ccc(Br)cc3C(c3ccc(N4CCOCC4)cc3)=NN2)cc1 | i | i | 62.4 | i | i | i | i | i | nt
COc1ccc(C(=O)C(c2ccccc2)N2CCOCC2)cc1 (configuration not stated) | i | i | nt | i | i | i | nt | nt | nt
COc1ccc(-n2c(SCC(=O)Nc3ccc(Oc4ccccc4)cc3)nnc2-c2ccco2)cc1 | nt | i | nt | nt | nt | nt | nt | nt | nt
Cc1ccc(OCc2nnc(SCC(=O)Nc3ccc(S(=O)(=O)Nc4cc(C)nc(C)n4)cc3)n2Cc2ccco2)cc1 | nt | i | nt | nt | nt | nt | nt | nt | nt
